M4 PAM = human M4 muscarinic receptor positive allosteric modulators, primary screen, CHO-K1 cells, Fluo-8 calcium fluorescence; Muscarinic acetylcholine receptor M4 (Homo sapiens), P08173; CHO-K1 hM4/Gqi5, ACh EC20; 0% = ACh EC20, 100% = maximal ACh; activation, % at 3 µM; hit rate 0.4% among 360,000;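 active = activation above its plate's cutoff, the mean activation of sample wells plus 3 SD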
Target sequence (P08173 whole entry, looked up): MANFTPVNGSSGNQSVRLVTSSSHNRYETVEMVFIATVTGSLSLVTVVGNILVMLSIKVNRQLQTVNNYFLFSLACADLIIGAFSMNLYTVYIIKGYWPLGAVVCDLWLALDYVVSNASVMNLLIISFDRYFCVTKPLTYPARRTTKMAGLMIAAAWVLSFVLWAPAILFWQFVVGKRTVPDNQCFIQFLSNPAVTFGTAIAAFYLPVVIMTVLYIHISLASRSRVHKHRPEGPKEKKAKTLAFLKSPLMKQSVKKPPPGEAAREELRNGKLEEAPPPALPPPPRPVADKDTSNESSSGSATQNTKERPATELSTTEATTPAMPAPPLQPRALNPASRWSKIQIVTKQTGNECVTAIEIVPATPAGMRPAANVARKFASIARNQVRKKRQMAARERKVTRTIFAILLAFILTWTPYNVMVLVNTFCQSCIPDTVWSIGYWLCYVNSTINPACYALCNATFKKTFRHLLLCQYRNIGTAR
CHRM5 antagonist = human M5 muscarinic receptor antagonists, primary screen, CHO cells, Fluo-8 calcium fluorescence | inhibition, % at 3 µM | AID 624040, 2012 | Muscarinic acetylcholine receptor M5 (Homo sapiens), P08912 | CHO-hM5 cells, ACh EC80 | hit rate 0.59% among 360,000;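 active = inhibition above a per-plate cutoff, the mean of that plate's test compounds plus 3 SD, cut at about 27% in these data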;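 note: 0% = acetylcholine EC80 with DMSO and 100% = DMSO without agonist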
CHRM5 agonist = human M5 muscarinic receptor agonists, primary screen, CHO-K1 cells, Fluo-8 calcium fluorescence; hit rate 0.19% among 360,000; CHO-K1 hM5 cells; 0% DMSO wells, 100% maximal acetylcholine response; Muscarinic acetylcholine receptor M5 (Homo sapiens), P08912; activation, % at 3 µM;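 active = activation above the run's mean over test compounds plus 3 SD, cut at about 23% in these data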;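 note: signal is peak over basal fluorescence ratio across the kinetic read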
M4 antag = human M4 muscarinic receptor antagonists, primary screen, CHO cells, Fluo-8 calcium fluorescence; Muscarinic acetylcholine receptor M4 (Homo sapiens), P08173; CHO-hM4 cells, ACh EC80; inhibition, % at 3 µM; hit rate 0.73% among 360,000; AID 624125, 2012;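 active = inhibition above its plate's cutoff, the mean inhibition of sample wells plus 3 SD, cut at about 27% in these data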;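 note: 0% = acetylcholine EC80 with DMSO and 100% = DMSO without agonist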
M4 ag = human M4 muscarinic receptor agonists, primary screen, CHO-K1 cells, Fluo-8 calcium fluorescence | Muscarinic acetylcholine receptor M4 (Homo sapiens), P08173 | CHO-K1 hM4/Gqi5; vehicle 0%, full acetylcholine response 100% | activation, % at 3 µM | hit rate 0.14% among 360,000;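 active = activation above the run mean over all test wells plus 3 SD, cut at about 32% in these data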;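 note: peak over basal fluorescence ratio per well then scaled between controls; 0% = DMSO wells and 100% = acetylcholine at EC100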
M5 PAM = human M5 muscarinic receptor positive allosteric modulators, primary screen, CHO-K1 cells, Fluo-8 calcium fluorescence; activation, % at 3 µM; CHO-K1 hM5, ACh EC20 PAM; 0% = ACh EC20, 100% = ACh EC100; AID 624038, 2012; hit rate 0.3% among 360,000; Muscarinic acetylcholine receptor M5 (Homo sapiens), P08912;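 active = activation above the run cutoff, the mean activation of all test compounds plus 3 SD, cut at about 18% in these data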
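Assay system – human M5 receptor in CHO-K1 cells · Read-out – % activation, ACh-normalized · Technique – Fluo-8 calcium fluorescence · Dosing – single-point, 3 µM nominal · Incubation – Fluo-8 loading 80 min at 37 °C plus 30 min room temperature · Repeats – singlicate, one well per test compound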
The depositor's hits bear a star; ! = a repeat was not active. This is a sample that favours compounds with a hit; in the whole collection about 1.8% have one here.

SMILES | M4 PAM | CHRM5 antagonist | CHRM5 agonist | M4 antag | M4 ag | M5 PAM
CN(Cc1nc2ccccc2n1C)S(=O)(=O)c1ccc(Cl)cc1 | 25* | -4 | -5 | 0 | 1 | 4
O=C1OCCC1=COCCCCCCOC=C1CCOC1=O | 3 | 9 | 4 | -2 | 3 | 0
O=C(NC(=S)NCc1cccnc1)c1cc(Br)ccc1Cl | 12 | -8 | -1 | -3 | 3 | 22*
Cc1ccc(C)c(N2CCN(C(=O)c3cn(C)c4ccc(S(=O)(=O)N(C)C)cc4c3=O)CC2)c1 | -15 | 13 | -3 | 95* | 1 | -19
CCn1ccc(C(=O)NC2=C(C#N)CCC2)n1 | -2 | -1 | 1 | -2 | -1 | 21*
CCOC(=O)C=C1CCN(c2ncc(C(F)(F)F)cc2Cl)CC1 | -3 | 5 | 0 | -4 | 0 | -6
COc1cc2c(cc1NC(=O)C(C)Sc1ccc(NC(C)=O)cc1)oc1ccccc12 (configuration not stated) | -14 | 30* | 6 | 18 | 15 | -18
O=C1Nc2ccccc2-n2nnnc2C1N1CCN(C(=O)C2CCCO2)CC1 (configuration not stated) | 9 | 4 | -2 | -9 | 2 | -2
COc1ccc(NC(=O)C2c3ccccc3OCC(=O)N2Cc2cccnc2)cc1 (configuration not stated) | 4 | -5 | 3 | -7 | 2 | -4
CC(C)C(=O)Nc1ccc2c(c1)nc(CCN1CCCCC1)n2C | -8 | 7 | -4 | 14 | 0 | 0
CCC(C(=O)NC1CCCC1)n1c(C2CCCC2)nc2ccccc21 (configuration not stated) | 7 | 7 | -3 | 3 | -1 | -2
CC(C)N1CCC1(C)C(=O)Nc1nccc2cccnc12 (configuration not stated) | 2 | 10 | 0 | -2 | 1 | 0
CC(C)(C)c1ccc(S(=O)(=O)NC(=O)C2(C)CCN2C(=O)c2cccc3ccccc23)cc1 (configuration not stated) | 1 | 1 | 2 | 11 | 0 | -2
O=C(c1cc2sccc2n1Cc1ccccc1)N1CCN(c2nc3ccccc3s2)CC1 | -10 | 15 | -1 | 27* | 4 | -10
O=C(Cc1ccc(Cl)cc1)Nc1cccnc1 | 28* | -7 | 1 | -8 | 1 | 1
COc1cccc(CN2CCC2(C)C(=O)Nc2cccc(NS(C)(=O)=O)c2)c1OC (configuration not stated) | -5 | 2 | 0 | -1 | 5 | -6
O=C(C[C@H]1CC[C@@H]2[C@H](COC[C@H](O)CN2Cc2cccc(C(F)(F)F)c2)O1)NCCc1ccccc1 | -2 | 15 | 3 | -2 | 16 | -6
NC1=NC(=O)CC(C(=O)NCc2ccccc2)S1 (configuration not stated) | 16* | -4 | -5 | -16 | 2 | -2
Fc1ccc(NC(=S)NC2CCN(Cc3ccccc3)CC2)cc1 | -9 | -2 | -2 | 1 | 6 | -5
COc1cc(OC)cc(OC2(C)CCN(Cc3ccc(OC(C)C)cc3)C2)c1 (configuration not stated) | -10 | 11 | 0 | 53* | 2 | -15
Cc1sc2nc(C3CC3)nc(N3CCN(C(=O)c4ccc(Cl)cc4)CC3)c2c1C | 37* | 10 | -4 | -24 | 0 | -7
O=C(Nc1ccccc1)C1CCCN(C(=O)c2ccc(Cl)cc2)C1 (configuration not stated) | 3 | -11 | 6 | -11 | 4 | 0
O=C(COC(=O)CCS(=O)(=O)c1ccccc1)NNC(=O)c1ccc([N+](=O)[O-])cc1 | -1 | -2 | 0 | 0 | 0 | -1
CN1/C(=C/C=C(C#N)C#N)C(C)(C)c2ccccc21 | -7 | 1 | 2 | -6 | 0 | 9
O=C(c1cc(COc2ccc3ncccc3c2)on1)N1CCCCCC1 | -4 | 27* | 10 | 3 | 22 | -27
SMILES | M4 PAM | CHRM5 antagonist | CHRM5 agonist | M4 antag | M4 ag | M5 PAM
COC(=O)Cc1ccc(OC2(C)CCN(Cc3ccc(-c4ccccn4)cc3)C2)cc1 (configuration not stated) | -13 | 1 | -2 | 34* | 4 | -7
COCCNc1nc(NCc2ccccc2OC)c2sccc2n1 | -1 | 4 | 2 | -16 | 14 | -10
O=C(Nc1ccc(F)c(Cl)c1)c1cc(C2CCCCN2C(=O)c2ccc3c(c2)CCO3)on1 (configuration not stated) | -5 | -1 | 1 | -13 | 8 | -9
COc1ccccc1NC(=O)C1CCCN(c2nc(C)cc(C)n2)C1 (configuration not stated) | 17* | 8 | -4 | -4 | -1 | -7
CCOC(=O)N(C)c1c(CC)nc2c(OCc3ccccc3OC)cccn12 | 0 | 7 | -3 | 0 | 1 | -1
O=C(c1[nH]c(C(F)(F)F)nc1-c1ccccc1)N1CCN(c2ccccc2)CC1 | 2 | 5 | 1 | -12 | 1 | 3
CC1(C(=O)NS(=O)(=O)C2CC2)CCN(C(=O)c2ccc(F)c(Cl)c2)C1 (configuration not stated) | 0 | -2 | 1 | -7 | 0 | -2
Nc1ccc2ccc(O)cc2c1 | 6 | 1 | 4 | 0 | 3 | 5
Nn1c(SC/C=C/c2ccccc2)nnc1-c1cccnc1 | 7 | 2 | 0 | 28* | 1 | 3
CN1C=CC=C/C1=C1\SC(=S)N(c2ccccc2)C1=O | 17* | -1 | -5 | -5 | 1 | -2
O=S(=O)(c1ccc(Cl)nc1)N(Cc1ccccc1)Cc1ccccc1 | -30 | 14 | -5 | 33* | -2 | -11
CN(Cc1ccccc1)C(=O)CN1CCN(S(=O)(=O)c2ccccc2F)CC1 | 7 | 3 | -1 | -9 | 3 | 2
O=C(Nc1cccc(Cl)c1)c1csc([C@H]2C[C@H](O)[C@@H](CO)O2)n1 | -4 | 3 | 2 | 5 | 2 | 2
CC(C)CCNC(=O)c1cc2c(=O)[nH]c3ccccc3c2s1 | 26* | 18 | -2 | 19 | 9 | 12
CCOC(=O)[C@]12CCC=C1N(Cc1ccc(Cl)cc1Cl)C(=O)[C@H](CC(=O)NCC13CC4CC(CC(C4)C1)C3)C2 | -4 | -1 | -1 | 3 | 0 | -1
